Assays:
[1] = biological target: T1, UDP-glucuronosyltransferase 1A8 (Homo sapiens, UniProt Q9HAW9); assay: Substrate inhibition of human UGT1A8-mediated T-5224 hydroxyl O-glucuronide formation after 10 to 60 mins in presence of UDP-glucuronic acid by HPLC method; format: ADME
T1 sequence (Q9HAW9 whole entry): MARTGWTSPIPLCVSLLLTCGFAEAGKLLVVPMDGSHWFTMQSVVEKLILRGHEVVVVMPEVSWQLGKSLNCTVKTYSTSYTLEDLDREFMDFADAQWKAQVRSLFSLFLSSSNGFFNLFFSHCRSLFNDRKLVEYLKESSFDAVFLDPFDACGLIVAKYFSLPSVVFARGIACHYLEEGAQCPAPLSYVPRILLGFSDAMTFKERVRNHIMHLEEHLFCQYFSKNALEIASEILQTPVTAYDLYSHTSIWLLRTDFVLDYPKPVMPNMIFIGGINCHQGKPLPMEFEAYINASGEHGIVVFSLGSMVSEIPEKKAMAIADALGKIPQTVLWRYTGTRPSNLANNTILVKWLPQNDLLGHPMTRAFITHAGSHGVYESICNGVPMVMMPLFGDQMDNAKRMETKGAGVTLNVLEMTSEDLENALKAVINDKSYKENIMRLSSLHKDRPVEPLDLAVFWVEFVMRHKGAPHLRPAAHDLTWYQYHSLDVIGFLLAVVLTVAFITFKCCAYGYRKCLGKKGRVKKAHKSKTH
Method in brief: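 Recombinant human UGT1A1, UGT1A3 or UGT1A8 from baculovirus-infected insect cells (0.1 mg protein/mL) in 50 mM Tris-HCl pH 7.5, 8 mM MgCl2, alamethicin, 2% DMSO. T-5224 at 1–50 μM with 2 mM UDPGA for 60 min at 37°C. HPLC with UV at 290 nm. Triplicates fitted to a substrate-inhibition model. kcat uses UGT content quantified by immunoblot against recombinant UGT1A1/UGT2B4 standards.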

[2] = biological target: T2, UDP-glucuronosyltransferase 1A1 (Homo sapiens, UniProt P22309); assay: Drug metabolism assessed as human UGT1A1-mediated T-5224 acyl O-glucuronide formation at 10 uM […] in presence of beta-estradiol by HPLC method; format: ADME; settings: recombinant enzyme
T2 sequence (P22309 whole entry): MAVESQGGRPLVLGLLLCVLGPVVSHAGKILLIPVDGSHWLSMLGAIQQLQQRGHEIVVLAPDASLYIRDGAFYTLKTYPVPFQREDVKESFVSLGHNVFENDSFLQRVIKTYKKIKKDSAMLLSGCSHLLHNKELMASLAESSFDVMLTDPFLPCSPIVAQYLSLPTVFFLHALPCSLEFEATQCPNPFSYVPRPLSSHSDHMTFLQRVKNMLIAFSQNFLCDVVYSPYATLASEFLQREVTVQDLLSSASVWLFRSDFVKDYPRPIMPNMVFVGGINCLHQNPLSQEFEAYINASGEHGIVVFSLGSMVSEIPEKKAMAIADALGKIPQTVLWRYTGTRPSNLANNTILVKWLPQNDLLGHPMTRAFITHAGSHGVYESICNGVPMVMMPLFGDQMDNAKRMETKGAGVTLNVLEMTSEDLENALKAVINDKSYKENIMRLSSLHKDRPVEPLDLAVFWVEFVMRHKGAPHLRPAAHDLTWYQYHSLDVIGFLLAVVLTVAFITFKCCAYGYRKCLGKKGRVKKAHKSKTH
Method in brief: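 Pooled human liver microsomes or recombinant UGT1A1 were incubated with 10 μM T-5224, 2 mM UDPGA and β-estradiol at 0–500 μM (2% DMSO), in Tris-HCl/MgCl2/alamethicin buffer. Incubation was 10 min (liver microsomes) or 60 min (UGT1A1) at 37°C. G2/G3 were read by HPLC at 290 nm, as mean ± SD, n = 3.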

[3] = biological target: T3, UDP-glucuronosyltransferase 1A3 (Homo sapiens, UniProt P35503); assay: Drug metabolism assessed as Vmax/Km ratio for human UGT1A3-mediated T-5224 acyl O-glucuronide formation per mg protein after 10 to 60 mins in presence of UDP-glucuronic acid by HPLC method; format: ADME; settings: recombinant enzyme
T3 sequence (P35503 whole entry): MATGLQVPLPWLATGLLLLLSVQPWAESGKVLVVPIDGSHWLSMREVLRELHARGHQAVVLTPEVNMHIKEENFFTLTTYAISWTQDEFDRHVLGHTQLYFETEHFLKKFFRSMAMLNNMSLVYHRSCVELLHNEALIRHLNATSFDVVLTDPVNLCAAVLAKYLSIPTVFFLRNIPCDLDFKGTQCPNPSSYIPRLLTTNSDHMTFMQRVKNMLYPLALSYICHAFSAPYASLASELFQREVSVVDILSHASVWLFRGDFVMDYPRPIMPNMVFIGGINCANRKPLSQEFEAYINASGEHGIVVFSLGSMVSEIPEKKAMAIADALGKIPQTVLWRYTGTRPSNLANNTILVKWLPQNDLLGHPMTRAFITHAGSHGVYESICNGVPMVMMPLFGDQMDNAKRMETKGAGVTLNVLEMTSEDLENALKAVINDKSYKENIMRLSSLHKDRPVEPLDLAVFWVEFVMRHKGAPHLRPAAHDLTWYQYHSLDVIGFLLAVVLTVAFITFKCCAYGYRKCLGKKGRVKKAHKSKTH
Method in brief: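 Kinetics used recombinant UGT1A1, 1A3 or 1A8 (0.1 mg protein/mL) with T-5224 at 1–50 μM, 2 mM UDPGA and 60 min at 37°C, in triplicate. G2/G3 were measured by HPLC at 290 nm and fitted to a substrate-inhibition model (Vmax, Km, Ksi). UGT content was quantified by immunoblot, and kcat = Vmax/E0 was derived from it.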

Liver microsome = assay: Substrate inhibition of T-5224 acyl O-glucuronide formation in human liver microsomes after 10 to 60 mins by HPLC method
Method in brief: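 Pooled liver (0.5 mg protein/mL) or intestinal (0.25 mg protein/mL) microsomes in 50 mM Tris-HCl pH 7.5, 8 mM MgCl2, alamethicin, 2% DMSO. T-5224 at 1–50 μM, 5 min preincubation at 37°C, started with 2 mM UDPGA. Incubated 10 min, or 20 min for intestinal microsomes at 1–5 μM. Acetonitrile stop, glucuronides by HPLC at 290 nm. Triplicates fitted to a substrate-inhibition model.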

Cytochrome P450 2E1 = Cytochrome P450 2E1 (Homo sapiens, UniProt P05181); assay: Drug metabolism assessed as human CYP2E1-mediated metabolite formation at 2 uM after 30 mins by HPLC method; format: ADME; settings: recombinant enzyme, 0.5 h
Method in brief: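 Each recombinant human P450 was used at 50 pmol/mL with an NADPH-generating system and 2 μM 14C-T-5224 (0.5% DMSO final). Buffer was 100 mM Tris-HCl pH 7.5, except 100 mM potassium phosphate pH 7.4 for CYP2A6 and CYP2C9*1. Incubation ran 30 min at 37°C and was stopped with acetonitrile/methanol. Radioactive metabolite peaks were detected by C18 HPLC.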

Cytochrome P450 2E1, sequence (P05181 whole entry): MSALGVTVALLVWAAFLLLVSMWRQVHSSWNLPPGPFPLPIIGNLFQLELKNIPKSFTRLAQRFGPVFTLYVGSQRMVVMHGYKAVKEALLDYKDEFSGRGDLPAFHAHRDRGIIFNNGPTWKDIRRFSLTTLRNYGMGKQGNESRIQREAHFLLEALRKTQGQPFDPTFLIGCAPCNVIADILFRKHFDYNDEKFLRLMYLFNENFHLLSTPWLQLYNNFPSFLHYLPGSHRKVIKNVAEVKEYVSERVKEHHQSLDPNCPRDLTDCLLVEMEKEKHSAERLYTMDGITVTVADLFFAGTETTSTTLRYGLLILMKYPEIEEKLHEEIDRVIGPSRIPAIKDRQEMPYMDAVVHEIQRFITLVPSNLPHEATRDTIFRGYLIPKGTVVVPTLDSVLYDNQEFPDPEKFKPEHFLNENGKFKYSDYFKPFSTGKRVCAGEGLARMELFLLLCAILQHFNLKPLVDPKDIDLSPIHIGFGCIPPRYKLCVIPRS

Question: Which Ki [1] does the source give for `O=C(O)CCc1cc(C(=O)c2ccc(OC3CCCC3)cc2O)ccc1OCc1ccc2c(O)noc2c1` here?
Answer: 3.64 µM

Question: What about the Drug metabolism [2] of the same compound?
Answer: metabolite_not_detected

Question: And the Vmax/Km [3]?
Answer: 15.5 µL/min

Question: What about the Ki (Liver microsome) of the same compound?
Answer: 13.2 µM

Question: What about the Drug metabolism (Cytochrome P450 2E1) of the same compound?
Answer: metabolite_not_detected
